The source of these data is PubChem BioAssay AID504733 (Southern Research Specialized Biocontainment Screening …, 2011).

The assay relates to E. coli UTI89 capsule, orcinol OD572. The assay is described as follows: surface polysaccharide capsule reduction in UPEC – orcinol colorimetric, UTI89 strain, 100 µM, orthogonal assay, confirmation (AID 504733). Conditions: at 100 µM; active compounds read low. The method, boiled down:
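Test system: Uropathogenic E. coli UTI89 or its capsule-export mutant ΔkpsM | Doses: One 100 µM compound dose | Timing: Hydrolysis step 1 h, 80 °C, pH 2 | Technique: Orcinol colour at OD 572 nm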

Take `O=C(ONc1ccc(N=NC(=O)c2ccccc2O)cc1)c1ccccc1`: the capsule formation was 16%.
For `CC1=NN2C(=N)/C(=C\c3ccc(SCc4ccco4)o3)C(=O)N=C2S1` the value was 20.2%.
In the case of `COc1ccc2nc(NC(=O)c3ccc(Br)s3)sc2c1` it was 24.5%; in that of `O=C(Nc1ccncc1)c1ccc2ncsc2c1`, 19.1%; in that of `O=C(NCc1cc([N+](=O)[O-])ccc1O)c1cccnc1Sc1ccccc1Cl`, 18.6%.
In the case of `CCOc1ccc(-c2cc(NC(=O)c3c(F)cccc3F)c(C(=O)O)s2)cc1` it was 9.04%.
